# Source: PubChem (several laboratories)
# MEKK2mut PB1 HTS: signal of MEK5 binding to mutant human MEKK2 PB1 domain | bead flow cytometry, Alexa488-MEK5 binding to MEKK2 mutant | percent response, % at 10 µM | actives 0.35% (n = 290,000) | AID 1530; in the data active = percent response above about 24%, passing the limit was not always enough
# MEKK3 PB1 HTS: modulators (inhibitors or enhancers) of MEK5 binding to human MEKK3 PB1 domain. Q99759. bead-based flow cytometry, Alexa488-MEK5 binding to MEKK3; actives lie on both sides; 0 = blocked by unlabeled MEK5, 100 = vehicle. binding response (% of control), % at 10 µM. actives 1.4% (n = 290,000);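 active = binding response more than 3 SD above or below the average of its plate-row segment, actives on both sides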;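 note: Alexa488 bead fluorescence after subtracting the streptavidin-only scavenger bead signal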
# Target sequence (Q99759 whole entry, looked up, the tested form may be a part): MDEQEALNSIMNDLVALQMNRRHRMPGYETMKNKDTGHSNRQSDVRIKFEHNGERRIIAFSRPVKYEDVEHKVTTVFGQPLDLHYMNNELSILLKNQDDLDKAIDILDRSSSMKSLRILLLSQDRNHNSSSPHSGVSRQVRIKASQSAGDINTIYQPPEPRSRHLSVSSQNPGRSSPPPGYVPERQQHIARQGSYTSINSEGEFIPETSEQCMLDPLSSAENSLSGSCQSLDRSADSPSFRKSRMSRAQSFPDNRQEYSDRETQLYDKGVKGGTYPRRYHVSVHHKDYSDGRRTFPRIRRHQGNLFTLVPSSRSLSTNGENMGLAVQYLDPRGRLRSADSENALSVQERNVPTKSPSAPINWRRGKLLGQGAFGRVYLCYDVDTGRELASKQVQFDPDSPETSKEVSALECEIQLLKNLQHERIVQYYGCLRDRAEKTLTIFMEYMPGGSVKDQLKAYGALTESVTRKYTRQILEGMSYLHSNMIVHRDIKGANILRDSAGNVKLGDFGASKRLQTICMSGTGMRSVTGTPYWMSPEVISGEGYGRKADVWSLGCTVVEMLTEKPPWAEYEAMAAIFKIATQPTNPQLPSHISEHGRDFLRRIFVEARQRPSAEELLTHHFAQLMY
# GSK3A inh: inhibitors of human GSK-3 alpha kinase; ADP-Glo luminescence, 60 min; inhibition, % at 10 µM; actives 0.1% (n = 320,000); P49840;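 active = more than half of replicates show inhibition above 20%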;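 note: GST-tagged GSK-3 alpha with peptide substrate and 25 µM ATP; 0% = DMSO neutral wells and 100% = GW8510 positive control wells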
# STK33 inh: blocks human STK33 kinase activity; Q9BYT3; purified STK33, MBP phosphorylation, ADP-Glo luminescence; inhibition, % at 10 µM; actives 0.073% (n = 320,000); AID 2661;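 active = inhibition at or above 25%, using the most active replicate where run in duplicate; inactive = inhibition below 25%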
# GSK3B inh: human GSK3beta kinase inhibition; P49841; GST-GSK3beta kinase, ADP-Glo luminescence, 60 min; active compounds read low; activity score (negative = inhibition), % at 10 µM; actives 0.038% (n = 300,000); AID 2097;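 active = more than half of replicate wells score below -50%, meaning over 50% inhibition versus plate controls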;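 note: 0% = median DMSO wells and -100% = median GW8510 positive control wells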
#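 test system = GST-tagged human GSK3beta kinase, cell-free | reagent = 25 µM ATP with peptide substrate | dosing = one dose of 10 µM per compound | schedule = 60 min reaction, RT | detection = luminescent ADP-Glo measurement of ADP formed | control set = DMSO neutral wells and GW8510 at 20 µM as positive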
# MEKK2 WT-MEK5: raises or lowers MEK5 binding to wildtype human MEKK2 PB1 domain. Q9Y2U5. bead flow cytometry, Alexa488-MEK5 binding to MEKK2 WT; actives lie on both sides. binding response (% of control), % at 10 µM. actives 1.1% (n = 290,000); in the data active = binding response below about 67% or above about 130%
# MEKK2wt confirm: raises or lowers MEK5 binding to wildtype human MEKK2, retest; shares compounds with MEKK3 PB1 HTS; bead flow cytometry, Alexa488-MEK5 binding to MEKK2 WT; actives lie on both sides; binding response (% of control), % at 10 µM; actives 2.4% (n = 5,900); in the data active = binding response below about 16% or above about 210%; inactive = in between
# MEKK2mut confirm: signal of MEK5 binding to mutant human MEKK2, retest. AID 1893. bead flow cytometry, Alexa488-MEK5 binding to MEKK2 mutant. actives 2% (n = 5,900). percent response, % at 10 µM. shares compounds with MEKK3 PB1 HTS; in the data active = percent response mostly above about 71%, no sharp cut-off; inactive = mostly below about 38%;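 note: higher means compound restores mutant binding toward wildtype level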
# MEKK3-MEK5 inh: MEKK3-MEK5 PB1 inhibition, single concentration confirmation; actives 1.8% (n = 5,900); shares compounds with MEKK3 PB1 HTS; AID 1894; bead flow cytometry, Alexa488-MEK5 binding to MEKK3; active compounds read low; binding response (% of control), % at 10 µM;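 active = binding response below 72% of control, or above a set upper limit, though filed actives all read lower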;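 note: 100% = DMSO only wells and 0% = binding blocked by excess unlabeled MEK5; lower values mean stronger disruption of MEK5 binding to MEKK3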
# The depositor's hits bear a star; . = no result given; + = active, no number; [ ] = remark or other dose. Only some compounds are listed: those with a hit (about 2.1% of all), similar ones and a draw of the others.
SMILES,MEKK2mut PB1 HTS,MEKK3 PB1 HTS,GSK3A inh,STK33 inh,GSK3B inh,MEKK2 WT-MEK5,MEKK2wt confirm,MEKK2mut confirm,MEKK3-MEK5 inh
Cc1ccc(NC(=O)CNC(=O)c2ccc(C)o2)cc1,-17.0,29.0*[inhibitor],6.3,3.4,-0.5,46.0*[inhibitor],104.0,3.0,104.0
OCc1nnc2c3ccccc3c(-c3ccccc3)nn12,10.0,122.0*,13.1,-3.1,-7.8,118.0,106.0,8.0,103.0
C=CCOC(=O)C1=C[C@H](c2coc3ccccc3c2=O)[C@@H](CCCO)[C@H](OCC)O1,9.0,106.0,-0.9,-0.2,-5.1,109.0,.,.,.
CCOc1ncccc1C(=O)Nc1ccc(S(=O)(=O)Nc2cc(C)nc(C)n2)cc1,.,.,2.9,4.3,.,.,.,.,.
COc1cccc(CCNC(=O)CCc2nnc(Cc3cc(OC)ccc3OC)o2)c1,3.0,103.0,-0.2,-0.8,-0.9,104.0,.,.,.
Cc1ccc(CCNC(=O)CC(C)CC2=NS(=O)(=O)c3ccccc3N2)cc1 (stereo not given),2.0,99.0,-0.7,0.3,2.2,100.0,.,.,.
CCC1CCCCN1C(=O)CSc1n[nH]c(N)n1 (stereo not given),.,.,0.9,1.6,.,.,.,.,.
N#Cc1cccn1-c1nccc(-c2cccs2)n1,7.0,149.0*,0.6,13.9,0.0,131.0,93.0,-6.0,91.0
CCOC(=O)CNC(=O)CSc1nc(-c2ccc(C)cc2)ns1,2.0,129.0*,-1.4,0.1,2.3,119.0,117.0,6.0,100.0
COc1ccccc1CN1CCC(n2nccc2NC(=O)CCCc2ccccc2)CC1,19.0,103.0,1.0,-0.1,-2.4,142.0*,162.0,54.0,113.0
CC1(C)Cc2c(cnn2-c2ccccc2)C(NC(=O)c2ccc[n+]([O-])c2)C1 (stereo not given),6.0,103.0,-2.3,-2.1,-5.0,108.0,.,.,.
O=C(COc1ccc(C(=S)N2CCCC2)cc1)Nc1ccccc1C(F)(F)F,5.0,104.0,-0.1,-0.3,1.1,102.0,.,.,.
CCOC(=O)c1ccc(-c2ccc(/C=N/NC(=O)CN(c3ccccc3Cl)S(C)(=O)=O)o2)cc1,2.0,141.0*,-1.4,-0.8,-1.6,110.0,98.0,-6.0,102.0
CC(C)(C)C(=O)Nc1cccc(-c2cc(-c3c(Cl)cccc3Cl)no2)c1,-20.0,95.0,-1.4,-1.6,-0.8,104.0,.,.,.
CSc1ncc(C(=O)Nc2cc(C)ccc2C)c(C)n1,7.0,104.0,-1.7,0.6,1.4,102.0,.,.,.
CCOC(=O)c1c(S(=O)(=O)NCC(=O)N2CCN(c3ccccc3)CC2)c(C)n(C)c1C,0.0,98.0,-0.9,-3.6,1.9,100.0,.,.,.
CN(C)CCN(C(=O)c1cccc2ccccc12)c1nc2cc3c(cc2s1)OCO3,23.0,111.0,-2.6,0.9,2.1,137.0*,137.0,21.0,103.0
CCOCCCN(C(=O)Cn1nnc(-c2ccc(C)o2)n1)C(C(=O)NCC1CCCO1)c1ccc(F)cc1 (stereo not given),-11.0,96.0,1.3,0.3,-0.8,97.0,.,.,.
CCOc1ccc(NC(=S)N(CCCN2CCCC2)Cc2cccn2Cc2ccc(Cl)cc2)cc1,3.0,110.0,-0.6,-0.6,-1.3,186.0*,147.0,21.0,105.0
Cc1ccc(N/C=C2\C(=O)N(c3ccc(F)cc3F)C(c3cccnc3)S2(=O)=O)cc1 (stereo not given),27.0,131.0*,-2.5,-0.5,2.2,113.0,104.0,0.0,101.0
CSc1ccc(NC(=O)c2cccnc2)cc1C#N,-3.0,93.0,-1.5,0.3,5.2,95.0,.,.,.
O=[N+]([O-])c1ccc(N2CCN(C(=S)c3cccc([N+](=O)[O-])c3)CC2)cc1,25.0,125.0,-1.7,-0.2,-3.0,114.0,.,.,.
COC(=O)N1C(=O)[C@](c2ccccc2)(C2CCCC2)N1C(=O)OC,30.0*,100.0,-1.9,-0.5,-3.7,96.0,100.0,-4.0,98.0
CC(C)(C)c1ccc(C(=O)N/N=C2\C3CN4CCN(C3)CC2(c2ccccc2)C4)cc1,0.0,132.0*,.,.,-19.5,106.0,100.0,-4.0,101.0
CCOC(=O)CNC(=O)CSc1nc(-c2ccccc2)ns1,0.0,112.0,-3.0,-1.0,2.9,113.0,.,.,.
SMILES,MEKK2mut PB1 HTS,MEKK3 PB1 HTS,GSK3A inh,STK33 inh,GSK3B inh,MEKK2 WT-MEK5,MEKK2wt confirm,MEKK2mut confirm,MEKK3-MEK5 inh
COC(=O)c1cc(C(=O)NCc2ccccc2)c(=O)[nH]c1C,-19.0,3.0*[inhibitor],0.0,-0.6,-5.0,3.0*[inhibitor],100.0,-2.0,102.0
O=C(Cn1nc(-c2ccccc2Cl)ccc1=O)Nc1ccc(Br)cc1,+,140.0*,-5.8,-0.4,1.8,.,103.0,0.0,104.0
O=C(Cc1ccc(Cl)cc1)Nc1ccc2c(c1)C(=O)NC2=O,-14.0,84.0,5.5,0.7,0.0,81.0,.,.,.
COc1ccc(C2c3ccc4ccccc4c3Oc3ncn(Cc4ccco4)c(=N)c32)cc1OC (stereo not given),34.0,103.0,-3.4,-2.3,-2.4,161.0*,147.0,33.0,109.0
CCCN(Cc1cc2cc(C)ccc2[nH]c1=O)S(C)(=O)=O,5.0,128.0*,-4.2,1.6,-2.3,120.0,101.0,3.0,103.0
COc1ccc2nc(SCC(N)=O)cc(C)c2c1,5.0,104.0,15.4,12.9,-5.3,102.0,.,.,.
O=C(COC(=O)/C=C/c1cccs1)NC(=O)Cc1ccccc1,-2.0,138.0*,0.1,-1.7,-1.0,112.0,101.0,3.0,101.0
COc1ccc(-c2cn3cc([N+](=O)[O-])ccc3n2)cc1OC,-1.0,75.0*[inhibitor],0.6,3.5,1.1,90.0,112.0,11.0,107.0
CCn1c(CNC(=O)c2cc(OC)c(OC)c(OC)c2)cc2ccccc21,7.0,99.0,-4.2,-1.3,2.1,104.0,.,.,.
COc1cc(CNCCO)cc(Br)c1OCc1ccccc1Cl,.,.,11.4,0.8,-3.2,.,.,.,.
COC(=O)N1C/C=C\C(c2ccc(OC)cc2)N(Cc2ccc(F)cc2)C(=O)C1 (stereo not given),3.0,96.0,-2.3,-0.7,-2.5,94.0,.,.,.
